Measurements: ChEMBL document CHEMBL4406901, “Synthesis, 3D-structure and stability analyses of NRPa-308, a new promising anti-cancer agent” (Bioorg Med Chem Lett, 2019)

Columns and labels:
BT-549 [1] = assay: Antiproliferative activity against human BT549 cells expressing NRP1 assessed as cell viability measured after 72 hrs by MTT assay; assay type: functional, cell-based; settings: BT-549, 72 h
MDA-MB-231 [2] = assay: Antiproliferative activity against human MDA-MB-231 cells expressing NRP1 assessed as cell viability measured after 48 hrs by MTT assay; assay type: functional, cell-based; settings: MDA-MB-231, 48 h
MDA-MB-231 [3] = assay: Antiproliferative activity against human MDA-MB-231 cells expressing NRP1 assessed as cell viability measured after 72 hrs by MTT assay; assay type: functional, cell-based; settings: MDA-MB-231, 72 h
BT-549 [4] = assay: Antiproliferative activity against human BT549 cells expressing NRP1 assessed as cell viability measured after 48 hrs by MTT assay; assay type: functional, cell-based; settings: BT-549, 48 h
[5] = Retention time of compound in human BT549 cells at 2 uM incubated at 37 degree C measured after 3 days by HPLC analysis; assay type: ADME, cell-based; settings: bt-549, 72 h
Method in brief: (§1)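 MDA-MB-231 or BT-549 breast cancer cells were cultured with […] of compound for three days at 37 °C. Supernatant was analysed by HPLC. Cells were then washed and lysed with methanol, and the intracellular compound was measured by quantitative HPLC dosage, giving mol per sample.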

[6] = Retention time of compound at 1mg measured immediately by HPLC analysis; assay type: physicochemical
[7] = Retention time of compound in human MDA-MB-231 cells at 2 uM incubated at 37 degree C measured after 3 days by HPLC analysis; assay type: ADME, cell-based; settings: mda-mb-231, 72 h; method in brief: as §1
[8] = Chemical stability of compound in DMSO/aqueous buffer at 1 mg at pH 0.9 to 8.4 incubated at 37 degree C and measured upto 16 days by HPLC analysis; assay type: physicochemical; settings: read-out: Stability
Method in brief: (§2)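 Compound held in aqueous buffers at pH 0.9, 7.4 and 8.4 at 25 °C or 37 °C for up to 16 days; the chromatographic profile was followed by HPLC.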

[9] = Drug uptake in human BT549 cells at 2 uM incubated at 37 degree C measured after 3 days by HPLC analysis; assay type: ADME, cell-based; settings: bt-549, 72 h; method in brief: as §1
[10] = Chemical stability of compound in DMSO/aqueous buffer at 1 mg at pH 0.9 to 8.4 incubated at 25 degree C and measured upto 16 days by HPLC analysis; assay type: physicochemical; settings: read-out: Stability; method in brief: as §2
[11] = Retention time of compound in human BT549 cell lysates at 2 uM incubated at 37 degree C measured after 3 days by HPLC analysis; assay type: ADME, subcellular, Lysate; settings: bt-549, 72 h; method in brief: as §1
[12] = Retention time of compound in pH 0.91 at 1 mg incubated at 37 degree C by HPLC analysis; assay type: physicochemical; method in brief: as §2
[13] = Drug uptake in human MDA-MB-231 cells at 2 uM incubated at 37 degree C measured after 3 days by HPLC analysis; assay type: ADME, cell-based; settings: mda-mb-231, 72 h; method in brief: as §1
MDA-MB-231 [14] = assay: Antitumour activity against human MDA-MB-231 cells xenografted in nude mouse assessed as reduction in tumour growth at 50 mg/kg, po administered every 3 days for 20 days and measured 3 times a week by caliper method relative to control; settings: MDA-MB-231, po, read-out: TGI
[15] = Retention time of compound in human MDA-MB-231 cell lysates at 2 uM incubated at 37 degree C measured after 3 days by HPLC analysis; assay type: ADME, subcellular, Lysate; settings: mda-mb-231, 72 h; method in brief: as §1
[16] = Retention time of compound at in pH 8.4 at 1 mg incubated at 37 degree C by HPLC analysis; assay type: physicochemical; method in brief: as §2
[17] = Retention time of compound in pH 7.4 at 1 mg incubated at 37 degree C by HPLC analysis; assay type: physicochemical; method in brief: as §2

SMILES | IC50 (BT-549 [1]) [µM] | IC50 (MDA-MB-231 [2]) [µM] | IC50 (MDA-MB-231 [3]) [µM] | IC50 (BT-549 [4]) [µM] | Retention_time [5] [min] | Retention_time [6] [min] | Retention_time [7] [min] | remaining at 384 h [8] [%] | Drug uptake [9] [nmol] | remaining at 384 h [10] [%] | Retention_time [11] [min] | Retention_time [12] [min] | Drug uptake [13] [nmol] | inhibition in vivo at 50 mg/kg (MDA-MB-231 [14]) [%] | Retention_time [15] [min] | Retention_time [16] [min] | Retention_time [17] [min]
CCN(CC)CCNC(=O)c1c(C)[nH]c(/C=C2\C(=O)Nc3ccc(F)cc32)c1C [SUNITINIB] | 3.5 | 2.6 | 3.7 | 2.2 |  |  |  |  |  |  |  |  |  |  |  |  | 
CCOc1ccccc1NC(=O)c1ccc(C)c(S(=O)(=O)Nc2ccc(C)cc2)c1 | 0.1 | 4.9 | 0.2 | 2.1 | 4.05 | 4.075 | 4.492 | 100 | 1.4 | 100 | 3.992 | 4.058 | 5.14 | > 60 | 4.025 | 4.05 | 4.067
